Assay results published in ChEMBL document CHEMBL1135398, “Methanocarba modification of uracil and adenine nucleotides: high potency of Northern ring conformation at P2Y1, P2Y2, P2Y4, and P2Y11 but not P2Y6 receptors” (J Med Chem, 2002).
Active and inactive are the calls of the source. No cut-off for these calls is given here.

Experiments:
Format in all cases: functional
P2Y purinoceptor 6 [1] = biological target: T1, P2Y purinoceptor 6 (Homo sapiens, UniProt Q15077); assay: Measure of Agonist Potency at human P2Y purinoceptor 6 (hP2Y6) stably expressed in […] astrocytoma cell; NE means no effect at 100 uM
T1 sequence (Q15077 whole entry): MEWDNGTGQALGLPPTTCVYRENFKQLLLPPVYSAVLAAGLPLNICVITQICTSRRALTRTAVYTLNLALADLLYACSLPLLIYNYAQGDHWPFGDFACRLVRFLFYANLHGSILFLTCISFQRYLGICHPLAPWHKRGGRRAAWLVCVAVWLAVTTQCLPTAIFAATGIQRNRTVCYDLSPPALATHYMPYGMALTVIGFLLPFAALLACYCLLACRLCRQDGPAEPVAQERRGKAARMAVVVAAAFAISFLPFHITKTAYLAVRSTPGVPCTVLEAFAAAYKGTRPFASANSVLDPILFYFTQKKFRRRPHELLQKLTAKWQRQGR
Method in brief: (§1)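 1321N1 cells stably expressing the human receptor were labelled overnight with 1 μCi [³H]myo-inositol per well in inositol-free DMEM. [³H]inositol phosphate formation was then measured over 10 min at 37 °C with 10 mM LiCl. EC50 came from a four-parameter logistic fit of full concentration-effect curves, averaged over 3–8 independent curves.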

[2] = biological target: P2Y purinoceptor 1 (Meleagris gallopavo) (UniProt P49652); assay: Measure of Agonist Potency at turkey Purinoceptor P2Y1 stably expressed in […] astrocytoma cell; NE means no effect at 100 uM
Chain of P2Y purinoceptor 1 (Meleagris gallopavo) (P49652 whole entry): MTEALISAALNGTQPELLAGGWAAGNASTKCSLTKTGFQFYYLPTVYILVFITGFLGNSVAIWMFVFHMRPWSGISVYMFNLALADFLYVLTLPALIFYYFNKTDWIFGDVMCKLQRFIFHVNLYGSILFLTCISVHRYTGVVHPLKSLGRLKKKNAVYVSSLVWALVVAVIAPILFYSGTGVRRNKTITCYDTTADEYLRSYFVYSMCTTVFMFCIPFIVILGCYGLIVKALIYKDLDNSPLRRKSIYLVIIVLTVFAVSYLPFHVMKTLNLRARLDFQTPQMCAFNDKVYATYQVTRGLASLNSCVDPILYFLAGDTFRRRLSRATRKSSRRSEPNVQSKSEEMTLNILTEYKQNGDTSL

[3] = biological target: T2, P2Y purinoceptor 11 (Homo sapiens) (UniProt Q96G91); assay: Measure of Agonist Potency at human P2Y purinoceptor 11 (hP2Y11) stably expressed in […] astrocytoma cell at 10 uM
T2 sequence (whole entry): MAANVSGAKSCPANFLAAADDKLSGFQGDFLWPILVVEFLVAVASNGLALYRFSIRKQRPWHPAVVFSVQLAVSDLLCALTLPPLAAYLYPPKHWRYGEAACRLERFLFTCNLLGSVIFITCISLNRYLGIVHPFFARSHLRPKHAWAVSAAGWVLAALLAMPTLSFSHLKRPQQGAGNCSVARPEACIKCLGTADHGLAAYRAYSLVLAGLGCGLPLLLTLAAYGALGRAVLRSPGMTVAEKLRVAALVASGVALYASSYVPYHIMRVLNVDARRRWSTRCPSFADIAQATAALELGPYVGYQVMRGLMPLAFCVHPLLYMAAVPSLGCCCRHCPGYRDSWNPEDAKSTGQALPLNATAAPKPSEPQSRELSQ

P2Y purinoceptor 2 = P2Y purinoceptor 2 (Homo sapiens, UniProt P41231); assay: Measure of Agonist Potency at human P2Y purinoceptor 2 (hP2Y2) stably expressed in […] astrocytoma cell; method in brief: as §1
Chain of P2Y purinoceptor 2 (P41231 whole entry): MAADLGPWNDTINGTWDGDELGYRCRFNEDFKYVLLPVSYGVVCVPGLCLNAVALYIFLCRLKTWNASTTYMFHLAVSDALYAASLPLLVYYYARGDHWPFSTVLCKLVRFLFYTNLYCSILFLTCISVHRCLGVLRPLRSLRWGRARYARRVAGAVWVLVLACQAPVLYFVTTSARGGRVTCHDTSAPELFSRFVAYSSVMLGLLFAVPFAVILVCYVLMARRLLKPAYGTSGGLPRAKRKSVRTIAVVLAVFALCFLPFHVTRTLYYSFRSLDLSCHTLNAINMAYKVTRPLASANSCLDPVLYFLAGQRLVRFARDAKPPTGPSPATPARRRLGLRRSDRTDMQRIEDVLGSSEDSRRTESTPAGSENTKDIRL

P2Y purinoceptor 1 [4] = biological target: P2Y purinoceptor 1 (Meleagris gallopavo, UniProt P49652); assay: Measure of Agonist Potency at turkey Purinoceptor P2Y1 stably expressed in 131N1 astrocytoma cell
Chain of P2Y purinoceptor 1 (Meleagris gallopavo, UniProt P49652) (P49652 whole entry): as the sequence (P49652 whole entry) above

P2Y purinoceptor 4 [5] = biological target: T3, P2Y purinoceptor 4 (Homo sapiens, UniProt P51582); assay: Measure of % Agonist Potency at human P2Y purinoceptor 4 (hP2Y4) stably expressed in […] astrocytoma cell at 10 uM
T3 sequence (P51582 whole entry): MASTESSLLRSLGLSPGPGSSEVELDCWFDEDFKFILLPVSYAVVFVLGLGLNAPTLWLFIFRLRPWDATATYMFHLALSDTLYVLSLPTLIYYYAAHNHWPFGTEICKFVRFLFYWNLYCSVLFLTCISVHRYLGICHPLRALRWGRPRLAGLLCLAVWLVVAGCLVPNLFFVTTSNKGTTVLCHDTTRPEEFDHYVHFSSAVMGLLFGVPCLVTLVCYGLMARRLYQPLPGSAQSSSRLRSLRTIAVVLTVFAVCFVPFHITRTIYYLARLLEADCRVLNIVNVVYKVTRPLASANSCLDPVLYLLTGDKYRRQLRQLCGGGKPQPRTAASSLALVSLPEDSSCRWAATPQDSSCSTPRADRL

[6] = biological target: T2, P2Y purinoceptor 11 (Homo sapiens); assay: Measure of Agonist Potency at human P2Y purinoceptor 11 (hP2Y11) stably expressed in […] astrocytoma cell at 10 uM; NE means no effect at 100 uM
P2Y purinoceptor 4 [7] = biological target: T3, P2Y purinoceptor 4; assay: Measure of Agonist Potency at human P2Y purinoceptor 4 (hP2Y4) stably expressed in […] astrocytoma cell; NE means no effect at 100 uM; method in brief: as §1
P2Y purinoceptor 1 [8] = biological target: P2Y purinoceptor 1 (Homo sapiens, UniProt P47900); assay: Measure of Agonist Potency at human P2Y purinoceptor 1 (hP2Y1) stably expressed in […] astrocytoma cell; method in brief: as §1
Chain of P2Y purinoceptor 1 (Homo sapiens, UniProt P47900) (P47900 whole entry): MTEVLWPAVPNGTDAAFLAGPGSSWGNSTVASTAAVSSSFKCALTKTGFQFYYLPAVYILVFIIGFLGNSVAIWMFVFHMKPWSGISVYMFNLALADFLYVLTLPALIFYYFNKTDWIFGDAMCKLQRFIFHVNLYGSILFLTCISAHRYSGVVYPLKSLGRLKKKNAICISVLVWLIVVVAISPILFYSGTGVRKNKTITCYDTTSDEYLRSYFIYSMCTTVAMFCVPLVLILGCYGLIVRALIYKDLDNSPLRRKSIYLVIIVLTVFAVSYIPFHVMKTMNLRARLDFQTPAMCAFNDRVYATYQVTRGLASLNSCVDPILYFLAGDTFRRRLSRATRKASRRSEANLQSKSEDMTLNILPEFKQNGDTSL

P2Y purinoceptor 4 [9] = biological target: T3, P2Y purinoceptor 4; assay: Measure of Agonist Potency at human P2Y purinoceptor 4 (hP2Y4) stably expressed in 131N1 astrocytoma cell; method in brief: as §1
P2Y purinoceptor 6 [10] = biological target: T1, P2Y purinoceptor 6; assay: Measure of Agonist Potency at human P2Y purinoceptor 6 (hP2Y6) stably expressed in 131N1 astrocytoma cell
Method in brief: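 Human P2Y6 stably expressed in 1321N1 astrocytoma cells; cells labelled overnight with 1 μCi/well [³H]myo-inositol in inositol-free DMEM. [³H]inositol phosphate formation measured next day over 10 min at 37 °C with 10 mM LiCl. Full concentration-effect curves fitted by four-parameter logistic equation; EC50 averaged from 3–8 independent curves (mean ± SE).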

How did the Agonist effect (P2Y purinoceptor 6 [1]) turn out when `O=c1ccn(C2O[C@H](COP(=O)(O)O)[C@@H](O)[C@@H]2O)c(=O)[nH]1` (stereo partly specified) was run?
Its Agonist effect is “inactive”.

Which Agonist effect (P2Y purinoceptor 6 [1]) does the source give for `O=c1ccn(C2C(O)C(O)C3(COP(=O)(O)O)CC23)c(=O)[nH]1` (stereo unspecified) here?
Its Agonist effect is “inactive”.

How did the NE [2] turn out when `Nc1ncnc2c1ncn2[C@@]12C[C@H]1[C@H](COP(=O)(O)O)[C@@H](O)[C@H]2O` was run?
The NE was “inactive”.

With `Nc1ncnc2c1ncn2[C@H]1[C@H](O)[C@H](O)[C@]2(COP(=O)(O)OP(=O)(O)OP(=O)(O)O)C[C@H]12` (stereo in doubt; form 1) as the compound, how does the Activity [3] read?
The Activity was 34.5%.

And the EC50 (P2Y purinoceptor 2)?
Its EC50 is 91 nM.

What about the EC50 (P2Y purinoceptor 1 [4]) of the same compound?
The EC50 was 14 nM.

What about the Activity (P2Y purinoceptor 4 [5]) of the same compound?
The Activity was 32%.

With `Nc1ncnc2c1ncn2[C@@H]1O[C@H](COP(=O)(O)O)[C@@H](O)[C@H]1O` (stereo in doubt; form 4) as the compound, how does the NE [6] read?
The NE was “inactive”.

What about the NE (P2Y purinoceptor 4 [7]) of the same compound?
Its NE is “inactive”.

What does the source list for `Nc1ncnc2c1ncn2[C@@H]1O[C@H](COP(=O)(O)O)[C@@H](O)[C@H]1O` (stereo in doubt; form 3) [ADENOSINE PHOSPHATE]?
EC50 (P2Y purinoceptor 1 [8]): 1500 nM; EC50 (P2Y purinoceptor 1 [4]): 2800 nM

`Nc1ncnc2c1ncn2[C@@H]1O[C@H](COP(=O)(O)O)[C@@H](O)[C@H]1O` (stereo in doubt; form 2) was tested. Which NE [2] did it give?
The NE was “inactive”.

For `O=c1ccn(C2C(O)C(O)C3(COP(=O)(O)OP(=O)(O)O)CC23)c(=O)[nH]1` (stereo unspecified), which Agonist effect (P2Y purinoceptor 6 [1]) is on record?
The Agonist effect was “inactive”.

How did the NE [2] turn out when `Nc1ncnc2c1ncn2[C@@H]1O[C@H](COP(=O)(O)O)[C@@H](O)[C@H]1O` (stereo in doubt; form 1) was run?
The NE was “inactive”.

Which NE [6] does the source give for `O=c1ccn([C@H]2[C@H](O)[C@H](O)[C@]3(COP(=O)(O)OP(=O)(O)OP(=O)(O)O)C[C@H]23)c(=O)[nH]1` (stereo in doubt; form 2) [N-METHANOCARBA-UTP] here?
The NE was “inactive”.

And the EC50 (P2Y purinoceptor 2)?
The EC50 was 15.9 nM.

And the EC50 (P2Y purinoceptor 4 [9])?
Its EC50 is 85 nM.

What about the Agonist effect (P2Y purinoceptor 6 [1]) of the same compound?
Its Agonist effect is “inactive”.

How did the EC50 (P2Y purinoceptor 1 [8]) turn out when `Nc1ncnc2c1ncn2[C@@H]1O[C@H](COP(=O)(O)O)[C@@H](O)[C@H]1O` (stereo in doubt; form 4) [ADENOSINE PHOSPHATE] was run?
The EC50 was 7200 nM.

And the EC50 (P2Y purinoceptor 1 [4])?
Its EC50 is 3500 nM.

How did the EC50 (P2Y purinoceptor 6 [10]) turn out when `O=c1ccn([C@@H]2O[C@H](COP(=O)(O)OP(=O)(O)O)[C@@H](O)[C@H]2O)c(=O)[nH]1` [URIDINE_DIPHOSPHATE] was run?
The EC50 was 15 nM.
